Data published in ChEMBL document CHEMBL4715736, “Identification of anticancer agents based on the thieno[2,3-b]pyridine and 1H-pyrazole molecular scaffolds” (2016).

Assays:
Format in all cases: functional
[1] = test system: HCC 2998; assay: Growth inhibition of human HCC 2998 cells incubated for 48 hrs by sulforhodamine B assay; details: for CC50: read-out: LC50 (the source's name)
[2] = test system: NCI-H23; assay: Growth inhibition of human NCI-H23 cells assessed as cell growth at 0.01 uM incubated for 48 hrs by sulforhodamine B assay relative to control; details: read-out: Activity
[3] = test system: IGROV-1; assay: Growth inhibition of human IGROV-1 cells assessed as cell growth at 1 uM incubated for 48 hrs by sulforhodamine B assay relative to control; details: read-out: Activity
[4] = test system: A549; assay: Growth inhibition of human A549/ATCC cells incubated for 48 hrs by sulforhodamine B assay; details: for CC50: read-out: LC50 (the source's name)
Method in brief: (§1)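 NCI Developmental Therapeutics Program NCI60 panel. Compounds that were active in the 10 µM one-dose screen went on to dose–response testing. Growth at each concentration is expressed relative to untreated control (100%). GI50 (concentration giving 50% of maximal inhibition of proliferation) and TGI (concentration giving total growth inhibition) were derived from the curves.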

[5] = test system: A498; assay: Growth inhibition of human A498 cells assessed as cell growth at 1 uM incubated for 48 hrs by sulforhodamine B assay relative to control; details: read-out: Activity; method in brief: as §1
[6] = test system: BT-549; assay: Growth inhibition of human BT-549 cells incubated for 48 hrs by sulforhodamine B assay; details: for CC50: read-out: LC50 (the source's name); method in brief: as §1
[7] = test system: CAKI-1; assay: Growth inhibition of human CAKI-1 cells assessed as cell growth at 1 uM incubated for 48 hrs by sulforhodamine B assay relative to control; details: read-out: Activity; method in brief: as §1
[8] = test system: NCI/ADR-RES; assay: Growth inhibition of human NCI/ADR-RES cells incubated for 48 hrs by sulforhodamine B assay; details: for CC50: read-out: LC50 (the source's name)
Method in brief: (§2)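 NCI60 panel at the NCI Developmental Therapeutics Program. Only compounds active in the 10 µM screen went to dose-response testing. GI50, the concentration giving 50% of maximal inhibition of proliferation, and TGI, the concentration giving total growth inhibition, were derived from the dose-response curves.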

[9] = test system: OVCAR-4; assay: Growth inhibition of human OVCAR-4 cells incubated for 48 hrs by sulforhodamine B assay; details: for CC50: read-out: LC50 (the source's name)
Method in brief: (§3)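 NCI DTP 60-line human tumour panel. Dose-response curves were run only for ligands active in the initial 10 µM screen. GI50 (concentration giving 50% of maximal inhibition of proliferation) and TGI (concentration giving total growth inhibition) were derived from these curves.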

[10] = test system: SF-539; assay: Growth inhibition of human SF-539 cells assessed as cell growth at 0.01 uM incubated for 48 hrs by sulforhodamine B assay relative to control; details: read-out: Activity
[11] = test system: HOP-92; assay: Growth inhibition of human HOP-92 cells assessed as cell growth at 0.01 uM incubated for 48 hrs by sulforhodamine B assay relative to control; details: read-out: Activity
[12] = test system: HT-29; assay: Growth inhibition of human HT-29 cells assessed as cell growth at 0.1 uM incubated for 48 hrs by sulforhodamine B assay relative to control; details: read-out: Activity
[13] = test system: Malme-3M; assay: Growth inhibition of human Malme-3M cells assessed as cell growth at 100 uM incubated for 48 hrs by sulforhodamine B assay relative to control; details: read-out: Activity
[14] = test system: OVCAR-4; assay: Growth inhibition of human OVCAR-4 cells assessed as cell growth at 0.01 uM incubated for 48 hrs by sulforhodamine B assay relative to control; details: read-out: Activity
[15] = test system: MCF7; assay: Growth inhibition of human MCF7 cells assessed as cell growth at 100 uM incubated for 48 hrs by sulforhodamine B assay relative to control; details: read-out: Activity
[16] = test system: 786-0; assay: Growth inhibition of human 786-0 cells assessed as cell growth at 100 uM incubated for 48 hrs by sulforhodamine B assay relative to control; details: read-out: Activity
[17] = test system: M14; assay: Growth inhibition of human M14 cells assessed as cell growth at 1 uM incubated for 48 hrs by sulforhodamine B assay relative to control; details: read-out: Activity
[18] = test system: T47D; assay: Growth inhibition of human T47D cells incubated for 48 hrs by sulforhodamine B assay; details: for CC50: read-out: LC50 (the source's name); method in brief: as §3
[19] = test system: SF-295; assay: Growth inhibition of human SF-295 cells assessed as cell growth at 100 uM incubated for 48 hrs by sulforhodamine B assay relative to control; details: read-out: Activity
[20] = test system: CCRF-CEM; assay: Growth inhibition of human CCRF-CEM cells assessed as cell growth at 0.01 uM incubated for 48 hrs by sulforhodamine B assay relative to control; details: read-out: Activity; method in brief: as §1
[21] = test system: HOP-92; assay: Growth inhibition of human HOP-92 cells assessed as cell growth at 1 uM incubated for 48 hrs by sulforhodamine B assay relative to control; details: read-out: Activity
[22] = test system: TK-10; assay: Growth inhibition of human TK-10 cells incubated for 48 hrs by sulforhodamine B assay; details: for CC50: read-out: LC50 (the source's name); method in brief: as §3
[23] = test system: SW-620; assay: Growth inhibition of human SW-620 cells assessed as cell growth at 1 uM incubated for 48 hrs by sulforhodamine B assay relative to control; details: read-out: Activity
[24] = test system: RPMI-8226; assay: Growth inhibition of human RPMI-8226 cells assessed as cell growth at 1 uM incubated for 48 hrs by sulforhodamine B assay relative to control; details: read-out: Activity
[25] = test system: SNB-19; assay: Growth inhibition of human SNB-19 cells assessed as cell growth at 0.01 uM incubated for 48 hrs by sulforhodamine B assay relative to control; details: read-out: Activity
[26] = test system: NCI-H226; assay: Growth inhibition of human NCI-H226 cells assessed as cell growth at 100 uM incubated for 48 hrs by sulforhodamine B assay relative to control; details: read-out: Activity
[27] = test system: SR; assay: Growth inhibition of human SR cells assessed as cell growth at 0.01 uM incubated for 48 hrs by sulforhodamine B assay relative to control; details: read-out: Activity
[28] = test system: OVCAR-5; assay: Growth inhibition of human OVCAR-5 cells assessed as cell growth at 1 uM incubated for 48 hrs by sulforhodamine B assay relative to control; details: read-out: Activity
[29] = test system: KM12; assay: Growth inhibition of human KM12 cells assessed as cell growth at 0.01 uM incubated for 48 hrs by sulforhodamine B assay relative to control; details: read-out: Activity
[30] = test system: NCI-H23; assay: Growth inhibition of human NCI-H23 cells assessed as cell growth at 0.1 uM incubated for 48 hrs by sulforhodamine B assay relative to control; details: read-out: Activity
[31] = test system: NCI-H23; assay: Growth inhibition of human NCI-H23 cells incubated for 48 hrs by sulforhodamine B assay; method in brief: as §2
[32] = test system: U-251; assay: Growth inhibition of human U-251 cells assessed as cell growth at 1 uM incubated for 48 hrs by sulforhodamine B assay relative to control; details: read-out: Activity
[33] = test system: BT-549; assay: Growth inhibition of human BT-549 cells assessed as cell growth at 0.01 uM incubated for 48 hrs by sulforhodamine B assay relative to control; details: read-out: Activity
[34] = test system: HT-29; assay: Growth inhibition of human HT-29 cells assessed as cell growth at 1 uM incubated for 48 hrs by sulforhodamine B assay relative to control; details: read-out: Activity
[35] = test system: BT-549; assay: Growth inhibition of human BT-549 cells assessed as cell growth at 0.1 uM incubated for 48 hrs by sulforhodamine B assay relative to control; details: read-out: Activity

## COc1cccc(NC(=O)c2sc3nc4c(cc3c2N)CN(Cc2ccccc2)CC4)c1
[1]
  GI50: 9.13 µM
  TGI: > 100 µM
  CC50: > 100 µM
[2]
  growth at 0.01 µM: 100%
[3]
  growth at 1 µM: 90%
[4]
  GI50: 3.79 µM
  TGI: 53.8 µM
  CC50: > 100 µM
[5]
  growth at 1 µM: 79%
[6]
  GI50: 2.83 µM
  TGI: 26.2 µM
  CC50: > 100 µM
[7]
  growth at 1 µM: 78%
[8]
  GI50: 2.4 µM
  TGI: 33.3 µM
  CC50: > 100 µM
[9]
  GI50: 2.68 µM
  TGI: 19.7 µM
  CC50: > 100 µM
[10]
  growth at 0.01 µM: 86%
[11]
  growth at 0.01 µM: 90%
[12]
  growth at 0.1 µM: 103%
[13]
  growth at 100 µM: -42%
[14]
  growth at 0.01 µM: 86%
[15]
  growth at 100 µM: 3%
[16]
  growth at 100 µM: -47%
[17]
  growth at 1 µM: 57%
[18]
  GI50: 4.62 µM
  TGI: 47.3 µM
  CC50: > 100 µM
[19]
  growth at 100 µM: -52%
[20]
  growth at 0.01 µM: 99%
[21]
  growth at 1 µM: 64%
[22]
  GI50: 4.82 µM
  TGI: 21.6 µM
  CC50: 86.8 µM
[23]
  growth at 1 µM: 57%
[24]
  growth at 1 µM: 84%
[25]
  growth at 0.01 µM: 98%
[26]
  growth at 100 µM: -29%
[27]
  growth at 0.01 µM: 100%
[28]
  growth at 1 µM: 95%
[29]
  growth at 0.01 µM: 100%
[30]
  growth at 0.1 µM: 101%
[31]
  GI50: 7.18 µM
  LC50 (50% lethal concentration): > 100 µM
  TGI: 49.2 µM
[32]
  growth at 1 µM: 72%
[33]
  growth at 0.01 µM: 88%
[34]
  growth at 1 µM: 96%
[35]
  growth at 0.1 µM: 91%

## Nc1c(C(=O)Nc2ccccc2)sc2nc3c(cc12)CN(Cc1ccccc1)CC3
[1]
  GI50: 76.1 µM
  TGI: > 100 µM
  CC50: > 100 µM
[2]
  growth at 0.01 µM: 97%
[3]
  growth at 1 µM: 101%
[4]
  GI50: 13.9 µM
  TGI: > 100 µM
  CC50: > 100 µM
[5]
  growth at 1 µM: 72%
[6]
  GI50: 16.8 µM
  TGI: 92.3 µM
  CC50: > 100 µM
[7]
  growth at 1 µM: 87%
[8]
  GI50: 16.3 µM
  TGI: > 100 µM
  CC50: > 100 µM
[9]
  GI50: 1.97 µM
  TGI: 23.1 µM
  CC50: > 100 µM
[10]
  growth at 0.01 µM: 96%
[11]
  growth at 0.01 µM: 92%
[12]
  growth at 0.1 µM: 101%
[13]
  growth at 100 µM: 14%
[14]
  growth at 0.01 µM: 101%
[15]
  growth at 100 µM: 14%
[16]
  growth at 100 µM: 22%
[17]
  growth at 1 µM: 91%
[18]
  GI50: 16.2 µM
  TGI: > 100 µM
  CC50: > 100 µM
[19]
  growth at 100 µM: 12%
[20]
  growth at 0.01 µM: 96%
[21]
  growth at 1 µM: 74%
[22]
  GI50: 4.09 µM
  TGI: 54.7 µM
  CC50: > 100 µM
[23]
  growth at 1 µM: 86%
[24]
  growth at 1 µM: 93%
[25]
  growth at 0.01 µM: 93%
[26]
  growth at 100 µM: 19%
[27]
  growth at 0.01 µM: 98%
[28]
  growth at 1 µM: 93%
[29]
  growth at 0.01 µM: 100%
[30]
  growth at 0.1 µM: 101%
[31]
  GI50: 21.7 µM
  LC50 (50% lethal concentration): > 100 µM
  TGI: > 100 µM
[32]
  growth at 1 µM: 101%
[33]
  growth at 0.01 µM: 97%
[34]
  growth at 1 µM: 101%
[35]
  growth at 0.1 µM: 89%

## Cc1cccc(NC(=O)c2sc3nc4c(cc3c2N)C(=O)CCC4)c1
[1]
  GI50: 0.383 µM
  TGI: > 100 µM
  CC50: > 100 µM
[2]
  growth at 0.01 µM: 99%
[3]
  growth at 1 µM: 42%
[4]
  GI50: 0.3 µM
  TGI: > 100 µM
  CC50: > 100 µM
[5]
  growth at 1 µM: -11%
[6]
  TGI: ≥ 100 µM
  CC50: > 100 µM
[7]
  growth at 1 µM: 30%
[8]
  GI50: 0.23 µM
  TGI: ≥ 100 µM
  CC50: > 100 µM
[9]
  TGI: ≥ 100 µM
  CC50: > 100 µM
[10]
  growth at 0.01 µM: 90%
[11]
  growth at 0.01 µM: 87%
[12]
  growth at 0.1 µM: 70%
[13]
  growth at 100 µM: -16%
[14]
  growth at 0.01 µM: 90%
[15]
  growth at 100 µM: -56%
[16]
  growth at 100 µM: 2%
[17]
  growth at 1 µM: 11%
[18]
  TGI: > 100 µM
  CC50: > 100 µM
[19]
  growth at 100 µM: 7%
[20]
  growth at 0.01 µM: 96%
[21]
  growth at 1 µM: 50%
[22]
  GI50: > 100 µM
  TGI: ≥ 100 µM
  CC50: > 100 µM
[23]
  growth at 1 µM: 19%
[24]
  growth at 1 µM: 36%
[25]
  growth at 0.01 µM: 94%
[26]
  growth at 100 µM: -15%
[28]
  growth at 1 µM: 44%
[29]
  growth at 0.01 µM: 95%
[30]
  growth at 0.1 µM: 82%
[31]
  GI50: 0.481 µM
  LC50 (50% lethal concentration): > 100 µM
  TGI: ≥ 100 µM
[32]
  growth at 1 µM: 17%
[33]
  growth at 0.01 µM: 87%
[34]
  growth at 1 µM: 2%
[35]
  growth at 0.1 µM: 74%
